Data: ChEMBL document CHEMBL4689842, “EUbOPEN Chemogenomics Library wave 1” (2021)
“And” between values parts separate entries of the source, which are not always exact repeats. Equal entries are not always repeated.

Tested on: HEK-293T
Assay: Multiplex assay against HEK293T
Format: toxicity, cell-based
Settings: human, 1 µM, compound concentration 1 uM
Summary of the method: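 Tubulin, mitochondrial-mass and membrane-permeability phenotypes are per cents of healthy-nucleus cells. Cells were gated by CellPathfinder machine learning into Hoechst high-intensity objects or normal cells, normal cells into healthy, pyknosed or fragmented nuclei, and pyknosed cells into mitotic or apoptotic. Before that, live cells stained at seeding with Hoechst33342, BioTracker Green Microtubule Cytoskeleton Dye, MitoTracker Red and Annexin V Alexa Fluor 680 were imaged on a CQ1 microscope at 37°C and 5% CO2 after compound addition.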

In the case of `C[C@]1(O)C[C@@H](c2nc(-c3ccc4ccc(-c5ccccc5)nc4c3)c3c(N)nccn32)C1` [LINSITINIB], the “Population Apoptotic (%)” value (12 h, replicate 1) is reported as 31% and 29%, the “Population Fragmented Nuclei (%)” value (12 h, replicate 1) is reported as 19% and 26% and the “Population Healthy Nuclei (%)” value (12 h, replicate 1) is reported as 45% and 44%. For the same compound, the “Population Hoechst High Intensity Objects (%)” value (12 h, replicate 1) was 33% and 19%, the “Population Membrane Permeable-Phenotype (%)” value (12 h, replicate 1) was 11% and 4% and the “Population Mitochondria Different-Phenotype (%)” value (12 h, replicate 1) was 17% and 6%. For the same compound, the “Population Mitotic Cells (%)” value (12 h, replicate 1) was 68% and 70%, the “Population Normal (%)” value (12 h, replicate 1) was 66% and 80% and the “Population Pyknosed Nuclei (%)” value (12 h, replicate 1) was 35% and 28%. The “Total Cell Count” value (12 h, replicate 1) was 588 and 493, the “Population Apoptotic (%)” value (12 h, replicate 2) was 18% and 11% and the “Population Fragmented Nuclei (%)” value (12 h, replicate 2) was 4% and 8%. For the same compound, the “Population Healthy Nuclei (%)” value (12 h, replicate 2) was 83% and 86%, the “Population Hoechst High Intensity Objects (%)” value (12 h, replicate 2) was 14% and 5% and the “Population Membrane Permeable-Phenotype (%)” value (12 h, replicate 2) was 5% and 1%. The “Population Mitotic Cells (%)” value (12 h, replicate 2) was 81% and 88%, the “Population Normal (%)” value (12 h, replicate 2) was 85% and 94% and the “Population Pyknosed Nuclei (%)” value (12 h, replicate 2) was 11% and 4%. For the same compound, the “Total Cell Count” value (12 h, replicate 2) was 891 and 1486, the “Population Apoptotic (%)” value (24 h, replicate 1) was 31% and 26% and the “Population Fragmented Nuclei (%)” value (24 h, replicate 1) was 22% and 26%. For the same compound, the “Population Healthy Nuclei (%)” value (24 h, replicate 1) was 53% and 56%, the “Population Hoechst High Intensity Objects (%)” value (24 h, replicate 1) was 27% and 13% and the “Population Membrane Permeable-Phenotype (%)” value (24 h, replicate 1) was 7% and 5%. For the same compound, the “Population Mitochondria Different-Phenotype (%)” value (24 h, replicate 1) was 29% and 10%, the “Population Mitotic Cells (%)” value (24 h, replicate 1) was 68% and 73% and the “Population Normal (%)” value (24 h, replicate 1) was 72% and 86%. The “Population Pyknosed Nuclei (%)” value (24 h, replicate 1) was 23% and 16%, the “Total Cell Count” value (24 h, replicate 1) was 525 and 479 and the “Population Fragmented Nuclei (%)” value (24 h, replicate 2) was 10%. The “Population Healthy Nuclei (%)” value (24 h, replicate 2) was 82% and 71%, the “Population Hoechst High Intensity Objects (%)” value (24 h, replicate 2) was 18% and 6% and the “Population Membrane Permeable-Phenotype (%)” value (24 h, replicate 2) was 8% and 4%. The “Population Mitotic Cells (%)” value (24 h, replicate 2) was 80% and 93%, the “Population Normal (%)” value (24 h, replicate 2) was 81% and 93% and the “Population Pyknosed Nuclei (%)” value (24 h, replicate 2) was 6% and 2%. The “Total Cell Count” value (24 h, replicate 2) was 1000 and 2217.
